Our source for the yeast fitness values is the RNAGym collection of RNA variant scans (doi:10.1126/science.aae0568).

This sample holds only a part of the variants without activity. Some results are limits rather than exact numbers.

The chains are these.
B1: tRNA (parent)
chain: GUUCCGUUGGCGUAAUGGUAACGCGUCUCCCUCCUAAGGAGAAGACUGCGGGUUCGAGUCCCGUACGGAACG

The variants in the data set derive from B1. The data set is described as follows: yeast fitness relative to wild type (ratio to wild type); higher = fitter; tRNA-Arg(CCU), competitive growth, 37 C, YPD. The method in brief: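 Amplicons of the tRNA-Arg(CCU) gene were sequenced, 100-nucleotide paired-end, from the start population and from each end population of a pooled yeast competition. The competition, in six parallel replicates, lasted 24 hours in YPD at 37°C. Fitness relative to wild type was calculated from changes in genotype frequencies. Genotypes had to have ≥ 100 starting reads, and estimates < 0.5 were set to 0.5.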
Regarding GUUCCGUCGGCGUAAUGGUAACGCGUCUCCCUCCUAAGGAGAAGCCUGCGGGUUCGAGUCCGGUCCGGAACG [U8C A45C C62G A65C], the yeast fitness is ≤ 0.5.

Turning to GUUCCGUCGGUGUAAUGGUAACGCGUCUCCCUCCUAAGGAGAAGACUGCGGGUUCGAUUCACGUACGGAACG [U8C C11U G58U C61A], the yeast fitness was ≤ 0.5. To GUUCCGUCGGCGUAAUGGUAUCGCGUCUCCCUCCUAAGCAGAAGACUGCAGGUUCGAGUCCCGUACGGAACG [U8C A21U G39C G50A] belongs ≤ 0.5. The same measure for GUUCCGUCGGCGUAAUGGUAACGCGUCUCCCUCCUAAGGAGUGGACUGCGGGUUCGAGUCCCGUACGGAACG [U8C A42U A43G]: 0.507; for GUUCCGUCGGCGUAAUGGUAAGGCGUCUCCCUCCUAGGGAGAAGACUGCGGGUUCGAGUACCGUACGGAGCG [U8C C22G A37G C60A A70G]: ≤ 0.5; for GUUCCGUCGGCGUAAUGGUAACGCGUCUCCCUCCUAAGGAGAGGACUGCGGGUUCGAGUCCCGUACGGACCG [U8C A43G A70C]: 0.74. Turning to GUUCCGUCGGCGUAAUGGUAACGCGUCUCCCUCCUUAAGAGAAGUCUGUGGGUUCGAGUCGCGUACGGAACG [U8C A36U G38A A45U C49U C61G], the yeast fitness was ≤ 0.5. The same measure for GUUCCGUCGGCGUAAUGGUAAAGCGUCUCCCUCCUAAGGAGAAGACAGCGGGUUCGAGUCCCGUACGGAACG [U8C C22A U47A]: ≤ 0.5; for GUUCCGUCGGCGUAAUGGUAUCGCGUCUCCCACCUAAGGAGAAGACUGCGGGUUGGAGCCCCGUACGGAACG [U8C A21U U32A C55G U59C]: ≤ 0.5. To GUUCCGUCGGCGUAAUGGUAACGGGUCUCCCUCCUAAGGAGAAGACUGCGGGUUCGAGUCCCGUACGGAACG [U8C C24G] belongs 0.576.

As for GUUCCGUCGGCGUAAUGGUAAAGCGUCUCCCUGCUAAGCAGAAGAUUGCGGGUUCGAGUCCCGUACGGAACG [U8C C22A C33G G39C C46U], the yeast fitness was ≤ 0.5. Consider GUUCCGUCGGUGUAAGGGUACCGCGUCUCCGUCCUAAGAAGAAGACUGCGGGUUCCAGUCCCGUACGGAACG [U8C C11U U16G A21C C31G G39A G56C], for which the yeast fitness is ≤ 0.5.

For GUUCCGUCGGCGUAAUGGUAAAGCGUCUCCCUCCUAAGGAGAAGAAUGCGGGUUCGAGUCCCGUUCGGAACG [U8C C22A C46A A65U], the yeast fitness was ≤ 0.5. Take GUUCCGUCGGAGUAAUGGGAACGCGUCUCCCUCCUGAGGAGAAGACUGCGGGUCCGAGUCCCGUACGGCACG [U8C C11A U19G A36G U54C A69C]: the yeast fitness is ≤ 0.5. The same measure for GUUCCGUCGGCGUAAUGGUAAGGCGUCUCCCUCCUAAGGAGAAGACUGUGGGUUCGAGUCCCACACGGAACG [U8C C22G C49U G63A U64C]: ≤ 0.5; for GUUCCGUCGGCGUAAUGGUAAAGCGUCUCCCUGCUAAGCAGAAGACUGCGGGUCCGAGUCCCGUACGGAACG [U8C C22A C33G G39C U54C]: ≤ 0.5. As for GUUCCGUCGGCGUAAUGGUAACGCGUCUCCCUCCUAGCGAGAAGACUGCGAGUUCGAGUCCCGUACGGAACG [U8C A37G G38C G51A], the yeast fitness was ≤ 0.5. To GUUCCGUCGGCGUAAUGGUAACGCGUCUCCCUCCUAAGGAGAAGGCUGAGGGUUCGAGUCCCGUACGGAACG [U8C A45G C49A] belongs 0.574; to GUUCCGUCGGCGUAAUGGUAAAGCGUCUCCCUCCUAAGAAGAAGACAGCGGGUUCGAGUCCCGUACGGAACG [U8C C22A G39A U47A], ≤ 0.5. The same measure for GUUCCGUCGGAGUACUGGUAACGCGUCUCCCUCCUAAGGAGAAGACUGUGGGUUCGGGUCUCGUACGGAACG [U8C C11A A15C C49U A57G C61U]: ≤ 0.5.

GUUCCGUCGGCGUAAUGGUAAGGCGUCUCCCUCCUAAGGAGAAGACUGCGGGUUCGAGUCCCGUACGGAACG [U8C C22G]: the yeast fitness was 0.935.

Take GUUCCGUCGGCGUAAUGGUAACGCGUCUCCCUCCUAAGGAGUAGACUGCGGGUUCGAGUCCCAUACGGAGCG [U8C A42U G63A A70G]: the yeast fitness was ≤ 0.5.

As to GUUCCGUCGGAGUAAUGGUAACGCCUCUUCCUCCUAAGGAGAAGACUGCGGGUUCGAGUCCCGUCCGGAUCG [U8C C11A G25C C29U A65C A70U], the yeast fitness was ≤ 0.5. To GUUCCGUCGGCGUAAUGGUAACGCGUCUCCCUCCUAAGGAGAAGACUGCGGGUUCGAGUCCCGUACGGAUCG [U8C A70U] belongs 0.994. Take GUUCCGUCGGGGUAUUGGUGGCGCGUCUCCCUCCUAACGAGAAGACUGCGGGUUCGAGUGCCGUACGGAACG [U8C C11G A15U A20G A21G G38C C60G]: the yeast fitness came out at 0.568. Take GUUCCGUCGGUGUAAUGGUAACGCGUCUCCCUCCUUAGGAGAAGACUGCGGGUUCGAGUCCCGUACGGAACG [U8C C11U A36U]: the yeast fitness is ≤ 0.5.

In the case of GUUCCGUCGGCGUAAUGGUAACGCGUCUCCCUCCUAGCGAGAAGACUGCGGGUUCGAGUCCCGUACGGAACG [U8C A37G G38C], the yeast fitness was ≤ 0.5.

As for GUUCCGUCGGCGUAAUGGUAACGCGUCUCCCUCCUAAGGAGAAGCCUGCGGGUUCAAGUCCCGUACGGAACG [U8C A45C G56A], the yeast fitness was 0.798. To GUUCCGUCGGAGUAAUGGUAACGCCUCACCCUCCUAAGGUGAAGACUGCGGGUUCGAGUCCCGUACGGAACG [U8C C11A G25C U28A A40U] belongs ≤ 0.5. GUUCCGUCGGCGUAAUGGUAACGCGUCUCCCUCCUAAGGAGGAGACUGCGGGUUCGAGUCUCGUACGGAACG [U8C A42G C61U]: the yeast fitness worked out at 0.526. Turning to GUUCCGUCGGCGUAAUGGUAACGCGUCUCCCUCCUUAAGAGAAGACUGCGGGUUCGAGUCCCGUCCGGAACG [U8C A36U G38A A65C], the yeast fitness is 0.579. Consider GUUCCGUCGGCGUAAUGGUAACGAGUCUCCCUCCUAAGGAGAAGAGUGCGGCUUCGAGACCCGUACGGAACG [U8C C24A C46G G52C U59A], for which the yeast fitness was ≤ 0.5. The same measure for GUUCCGUCGGCGUAAUGGUAAUGCGUCUCCUUCCUAAGGAGAAGACUGCGGGUUCGAGUCCCGUACGGAACG [U8C C22U C31U]: 0.54. To GUUCCGUCGGCGUAAUGGUAACGCGUCUCCCUCCUACGGAGAAGACUGGGGGUUCGAGUCCCGUACGGAACG [U8C A37C C49G] belongs ≤ 0.5. To GUUCCGUCGGCGUAAUGGUAACGCGUCUCCCUCCUAAGGUGAAGGCUGCGGGUUCGAGUCCCGUACGGAACG [U8C A40U A45G] belongs 0.527; to GUUCCGUCGGCGUAAUGGUAACGCGUCUCCCUCCUAAGGAGUAGACUGCGGGAUCGAGUCCCGUACGGAACG [U8C A42U U53A], ≤ 0.5. Consider GUUCCGUCGGGGUAAUGCUAACGCGUCUCCCUCCUAAGGAGAAGACUGAGGGUUCGAGUCCCGUACGGACCG [U8C C11G G18C C49A A70C], for which the yeast fitness is ≤ 0.5. The same measure for GUUCCGUCGGCGUAAUGGUAAAGCGUCUGCCUCCUAAGGAGAAAACUGCGGGUUCGAGUCCCGGACGGAACG [U8C C22A C29G G44A U64G]: ≤ 0.5.
